# TAAR1 antag: human TAAR1 antagonism | 1.5% of 360,000 active | CHO RD-HGA16 TAAR1, Fluo-8 calcium fluorescence, antagonist | AID 624466 | inhibition, % at 3 µM;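 active means inhibition above a per-plate cutoff, the mean inhibition of test compounds on that plate plus 3 SD, cut at about 49% in these data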;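 further: 0% = DMSO plus EC80 beta-PEA response and 100% = DMSO alone without agonist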
#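 Test system – hTAAR1-expressing CHO RD-HGA16 cells, Gα16-coupled · Reagent – β-PEA at EC80 concentration, post-compound challenge · Compound dosing – 3 µM, single point · Timing – 140 s kinetic read after compound, 140 s after agonist · Detection – Fluo-8 intracellular calcium dye fluorescence, real-time kinetic reads · Control set – DMSO and EC80 PEA controls · Repeats – n of 1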
# M4 PAM: CHRM4 positive allosteric modulation; CHO-K1 hM4/Gqi5, Fluo-8 calcium fluorescence, ACh EC20; 0% = ACh EC20, 100% = maximal ACh; P08173; 0.4% of 360,000 active; activation, % at 3 µM;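 active means activation above its plate's cutoff, the mean activation of sample wells plus 3 SD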
# Target sequence (P08173 whole entry, looked up): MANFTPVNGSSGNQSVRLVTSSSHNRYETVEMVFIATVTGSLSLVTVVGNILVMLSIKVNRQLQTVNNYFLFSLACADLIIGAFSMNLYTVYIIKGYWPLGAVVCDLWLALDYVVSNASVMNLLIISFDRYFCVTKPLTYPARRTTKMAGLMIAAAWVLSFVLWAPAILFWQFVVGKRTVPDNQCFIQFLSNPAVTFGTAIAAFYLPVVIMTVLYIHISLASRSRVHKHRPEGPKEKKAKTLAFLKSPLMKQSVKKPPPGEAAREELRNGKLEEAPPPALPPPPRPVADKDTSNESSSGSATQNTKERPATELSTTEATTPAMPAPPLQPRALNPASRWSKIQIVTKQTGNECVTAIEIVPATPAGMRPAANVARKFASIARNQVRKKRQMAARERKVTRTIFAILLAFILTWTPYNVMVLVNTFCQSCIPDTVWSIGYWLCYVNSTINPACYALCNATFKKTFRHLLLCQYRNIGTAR
# CHRM4 antagonist: antagonists of human muscarinic M4 receptor (CHRM4) | P08173 | CHO-hM4 cells, ACh EC80, Fluo-8 calcium fluorescence | inhibition, % at 3 µM | 0.73% of 360,000 active | AID 624125;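 active means inhibition above its plate's cutoff, the mean inhibition of sample wells plus 3 SD, cut at about 27% in these data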;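 further: 0% = acetylcholine EC80 with DMSO and 100% = DMSO without agonist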
# TAAR1 agonist: human TAAR1 agonism. Q96RJ0. CHO RD-HGA16 TAAR1, Fluo-8 calcium fluorescence; vehicle wells 0%, saturating PEA agonist 100%. activation, % at 3 µM. 0.99% of 360,000 active;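 active means activation above the mean activation of all test compounds in the run plus 3 SD, cut at about 38% in these data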
#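 Benchmarks: low control DMSO, high control PEA (EC100); System: CHO RD-HGA16 cells carrying human TAAR1 plus Gα16; Detection: Fluo-8 fluorescence, 5 s baseline then 140 s kinetic read; Schedule: 17-24 h plating, Fluo-8 75 min 37 °C, 30 min RT; Read-out basis: % activation from peak over basal fluorescence ratio, DMSO-to-PEA scaled.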
# M4 ag: agonists of human muscarinic M4 receptor (CHRM4); P08173; activation, % at 3 µM; CHO-K1 hM4/Gqi5, Fluo-8 calcium fluorescence; vehicle 0%, full acetylcholine response 100%; 0.14% of 360,000 active; AID 624127;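 active means activation above the run mean over all test wells plus 3 SD, cut at about 32% in these data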;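 further: peak over basal fluorescence ratio per well then scaled between controls; 0% = DMSO wells and 100% = acetylcholine at EC100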
# TAAR1 ag confirm: human TAAR1 agonism, confirmed; AID 651783; shares compounds with TAAR1 agonist; CHO RD-HGA16 TAAR1, Fluo-8 calcium fluorescence; scaled: DMSO 0%, maximal phenethylamine 100%; 82% of 2,400 active; activation, % at 3 µM;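 active means activation above a cutoff set at the run's mean compound activation plus 3 SD, cut at about 39% in these data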
# Ga16 ag counter: counter-screen for TAAR1 agonists: nonselective agonists in parental cells. CHO-Ga16 parental, Fluo-8 calcium fluorescence; normalized to maximal ATP response, DMSO zero. 50% of 2,400 active. activation, % at 3 µM. shares compounds with TAAR1 agonist;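 active means activation above the run cutoff, the mean activation over all tested wells plus 3 SD, cut at about 12% in these data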;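 further: 0% = DMSO wells and 100% = maximal ATP response on the peak over basal ratio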
# TAAR1 desens: counter-screen for human TAAR1 agonists: agonists that desensitize TAAR1; shares compounds with TAAR1 agonist; CHO RD-HGA16 hTAAR1, Fluo-8 calcium, beta-PEA response inhibition; inhibition, % at 3 µM; 46% of 2,400 active;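 active means inhibition above the run cutoff, the mean inhibition of all test compounds plus 3 SD, cut at about 49% in these data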;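 further: beta-PEA stimulus applied at its EC80; loss of beta-PEA calcium signal after compound pretreatment read as receptor desensitization; 0% = DMSO with beta-PEA at EC80 and 100% = DMSO alone without agonist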
# Ga16 nonsel ant: counter-screen for TAAR1 agonists: nonselective Ga16 antagonists | shares compounds with TAAR1 agonist | 39% of 2,400 active | CHO-Ga16 ATP-induced calcium, Fluo-8 fluorescence | inhibition, % at 3 µM;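 active means inhibition above the plate's mean compound inhibition plus 3 SD, computed per plate, cut at about 22% in these data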;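 further: 0% = EC80 ATP with DMSO and 100% = DMSO wells without ATP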
# Starred values were filed as active, the others as inactive; nt = no result given. Hits are enriched below; roughly 3% of the tested compounds scored in any of these assays.
SMILES,TAAR1 antag,M4 PAM,CHRM4 antagonist,TAAR1 agonist,M4 ag,TAAR1 ag confirm,Ga16 ag counter,TAAR1 desens,Ga16 nonsel ant
Cc1cc(C(F)F)n2ncc(C(=O)NCCc3ccccc3Cl)c2n1,14,4,-6,68*,2,69*,1,32,5
CCOC(=O)CN1C(=O)[C@]2(OCCC=C[C@H]2C)c2c(Br)cccc21,29,nt,nt,6,nt,nt,nt,nt,nt
O=[N+]([O-])c1nccn1CC(O)CCN1CCOCC1 (stereo unspecified),-17,nt,nt,1,nt,nt,nt,nt,nt
CN1CCN(CCC(=O)N2c3ccccc3Sc3ccc(C(F)(F)F)cc32)CC1,-10,-11,12,3,3,nt,nt,nt,nt
Cc1cc(/C=C(\C#N)C(N)=O)c(C)n1-c1ccc(N2CCOCC2)c([N+](=O)[O-])c1,17,-1,7,91*,23,114*,53*,73*,29*
CCOc1cc(C)nc(N2CCCC(C(=O)NCc3ccccc3F)C2)n1 (stereo unspecified),4,-2,-11,10,4,nt,nt,nt,nt
COC(=O)c1cnc(Nc2nc(C(N)c3ccccc3Cl)cs2)nc1C(F)(F)F (stereo unspecified),41,-3,5,60*,21,68*,36*,29,28*
CC(=O)Nc1cccc(C(=O)/C=C/c2ccc(N(C)C)cc2)c1,58*,-22,39*,127*,68*,81*,96*,71*,75*
COc1ccc(C2=NOC(Cn3nc(-c4ccccc4)cc3C(=O)NCc3ccco3)C2)cc1 (stereo unspecified),37,-6,-8,7,12,nt,nt,nt,nt
CCCCCCCCN1C(=O)[C@@H](CC(=O)N2CCOCC2)C[C@@]2(C(=O)OC)C1=C[C@H](C(C)(C)C)O[C@@H]2C,-62,nt,nt,3,nt,nt,nt,nt,nt
CC[C@@H](NS(=O)(=O)c1ccc(C)cc1)C(=O)Oc1ccc2c3c(c(=O)oc2c1)CCC3,30,-10,3,12,13,nt,nt,nt,nt
CCN(CC)CCNC(=O)c1ccc(NCN2C(=O)NC(c3ccccc3)(c3ccccc3)C2=O)cc1,-14,nt,nt,4,nt,nt,nt,nt,nt
CCOP(=O)(c1ccccc1)c1nc(-c2ccccc2Cl)oc1N1CCCCC1 (stereo unspecified),-13,-1,-4,48*,-2,34,7,-20,-3
CCCCN(C)C(=O)c1ccc(Nc2nc(C(N)Cc3ccccc3)cs2)nc1 (stereo unspecified),24,-1,4,49*,12,73*,16*,54*,32*
O=C(CNS(=O)(=O)c1cccc(Cl)c1)Nc1ccc(-c2nc3ccccc3s2)cc1,4,2,-1,4,1,nt,nt,nt,nt
Cc1cc(C)nc(N2CCCC(C(=O)NCCc3ccccc3F)C2)n1 (stereo unspecified),8,8,-4,45*,1,76*,2,38,11
Cc1ccc(NC(=O)CCc2c(C)[nH]c(=O)c(C#N)c2C)cc1,9,-4,7,-2,0,nt,nt,nt,nt
Cc1nnc2nc(N)[nH]n2c1=O,-2,nt,nt,5,nt,nt,nt,nt,nt
CCNC(=O)C1(C)CCCN(C(=O)C2(c3ccc(Cl)cc3)CCCC2)C1 (stereo unspecified),-29,-1,-13,2,0,nt,nt,nt,nt
Cc1cc(C)nc(/N=C(\N)Nc2ccc(OCCC(C)C)cc2)n1,103*,-19,86*,145*,105*,127*,103*,105*,93*
O=C(Cc1ccccc1)Nc1ccc(C(=O)Nc2ccc(O)cc2)cc1,25,-5,5,4,2,nt,nt,nt,nt
COC(=O)C1=C(C)N(Cc2cccc(C(F)(F)F)c2)C(=NCc2ccc3c(c2)OCO3)NC1c1cccc(C(F)(F)F)c1 (stereo unspecified),34,nt,nt,40*,nt,36,13*,25,33*
COc1ccc(-c2csc(C(O)c3ccc(F)c(F)c3)n2)cc1 (stereo unspecified),77*,-7,3,57*,33*,52*,33*,70*,53*
O=C1c2cccc3c([N+](=O)[O-])ccc(c23)C(=O)N1c1ccccn1,27,-6,15,1,1,nt,nt,nt,nt
COc1ccccc1CCNC(=O)CCn1nc(C)c2c(C)n(-c3ccccc3)nc2c1=O,7,-1,-4,58*,1,71*,0,27,9
SMILES,TAAR1 antag,M4 PAM,CHRM4 antagonist,TAAR1 agonist,M4 ag,TAAR1 ag confirm,Ga16 ag counter,TAAR1 desens,Ga16 nonsel ant
C=CCN1C=C/C(=C\C=C(C#N)C#N)c2ccccc21,29,16,-6,66*,6,74*,8,66*,26*
Cc1ccc2nc3n(c(=O)c2c1)-c1ccccc1C(=O)NC3CC(C)C (stereo unspecified),-26,nt,nt,2,nt,nt,nt,nt,nt
Cc1ccccc1C(=O)NC1CCN(CC(=O)Nc2ccccc2)CC1,-5,4,5,5,2,nt,nt,nt,nt
CCc1cc2c(nc1CC)CCCN2S(=O)(=O)c1ccc(C#N)cc1,9,nt,nt,1,nt,nt,nt,nt,nt
Brc1ccc(C2C3=C(Nc4ncnn42)c2ccccc2OC3c2ccncc2)cc1 (stereo unspecified),19,7,5,43*,0,12,6,3,13
O=C(Cc1cccs1)N[C@@H]1c2ccccc2CC[C@@H]1OCc1ccccc1,82*,2,2,59*,-1,0,6,12,18
Cc1cc(C(=O)CCl)c(C)n1CCc1ccccc1,47,nt,nt,64*,nt,71*,7,66*,7
Cn1c(CN2CCCCC2)nc2cc(NS(=O)(=O)c3ccc(Cl)cc3)ccc21,9,3,1,70*,43*,77*,41*,39,23*
Cc1cc2c(nc1C)CCCN2S(=O)(=O)c1ccccc1,-33,nt,nt,0,nt,nt,nt,nt,nt
COc1ccc([C@H]2CN(CCc3ccccc3)C(=O)[C@@H]2CC(=O)Nc2ccccc2)cc1,21,-1,-7,50*,3,35,6,10,13
NC(N)=Nc1cc2ccccc2c2ccccc12,nt,nt,nt,nt,nt,nt,3,nt,6
